Tests used:
[1] = MAD study, safety and tolerability; format: in vivo, human; conditions: for Abdominal discomfort, number of subjects (%) / Abdominal pain, number of subjects (%) / Anxiety, number of subjects (%) / Back pain, number of subjects (%) / Diarrhea, number of subjects (%) / Dizziness, number of subjects (%) / Epistaxis, number of subjects (%) / Erythema of eyelid, number of subjects (%) / Erythema, number of subjects (%) / Headache, number of subjects (%) / Hyperbilirubinemia, number of subjects (%) / Hyperhidrosis, number of subjects (%) / Hypoesthesia, number of subjects (%) / Insomnia, number of subjects (%) / Muscle hemorrhage, number of subjects (%) / Musculoskeletal stiffness, number of subjects (%) / Nausea, number of subjects (%) / Neck pain, number of subjects (%) / Oropharyngeal pain, number of subjects (%) / Subjects with any TEAEs, number of subjects (%) / Vomiting, number of subjects (%): N=6
Outline: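 MAD cohorts were 6 active and 2 placebo healthy males, dosed once daily for 7 days, confined day −1 to day 8, with follow-up on day 14. Safety was monitored by vital signs, clinical labs, 12-lead ECG, physical exams, and AEs reported by subjects or observed by investigators. AEs were coded with MedDRA 19.1. Counts are given as subjects with AEs, % of the safety population. Placebo subjects were pooled.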

[2] = cited from earlier work

## Cc1nn(Cc2ccc(Br)cc2)c(C)c1NC(=O)CSc1ccccc1 [KM-819]
[1]; 30 mg QD 7 days, young
  Abdominal discomfort, number of subjects (%): 0
  Abdominal pain, number of subjects (%): 0
  Anxiety, number of subjects (%): 0
  Back pain, number of subjects (%): 0
  Diarrhea, number of subjects (%): 0
  Dizziness, number of subjects (%): 1 (16.7)
  Epistaxis, number of subjects (%): 0
  Erythema of eyelid, number of subjects (%): 0
  Erythema, number of subjects (%): 0
  Headache, number of subjects (%): 2 (33.3)
  Hyperbilirubinemia, number of subjects (%): 0
  Hyperhidrosis, number of subjects (%): 0
  Hypoesthesia, number of subjects (%): 0
  Insomnia, number of subjects (%): 0
  Muscle hemorrhage, number of subjects (%): 0
  Musculoskeletal stiffness, number of subjects (%): 0
  Nausea, number of subjects (%): 2 (33.3)
  Neck pain, number of subjects (%): 0
  Oropharyngeal pain, number of subjects (%): 0
  Subjects with any TEAEs, number of subjects (%): 2 (33.3)
  Vomiting, number of subjects (%): 2 (33.3)
[1]; 100 mg QD 7 days, young
  Abdominal discomfort, number of subjects (%): 0
  Abdominal pain, number of subjects (%): 0
  Anxiety, number of subjects (%): 0
  Back pain, number of subjects (%): 2 (33.3)
  Diarrhea, number of subjects (%): 0
  Dizziness, number of subjects (%): 1 (16.7)
  Epistaxis, number of subjects (%): 0
  Erythema of eyelid, number of subjects (%): 0
  Erythema, number of subjects (%): 0
  Headache, number of subjects (%): 1 (16.7)
  Hyperbilirubinemia, number of subjects (%): 0
  Hyperhidrosis, number of subjects (%): 0
  Hypoesthesia, number of subjects (%): 0
  Insomnia, number of subjects (%): 0
  Muscle hemorrhage, number of subjects (%): 0
  Musculoskeletal stiffness, number of subjects (%): 0
  Nausea, number of subjects (%): 1 (16.7)
  Neck pain, number of subjects (%): 0
  Oropharyngeal pain, number of subjects (%): 0
  Subjects with any TEAEs, number of subjects (%): 4 (66.7)
  Vomiting, number of subjects (%): 0
[1]; 200 mg QD 7 days, elderly
  Abdominal discomfort, number of subjects (%): 0
  Abdominal pain, number of subjects (%): 1 (16.7)
  Anxiety, number of subjects (%): 0
  Back pain, number of subjects (%): 2 (33.3)
  Diarrhea, number of subjects (%): 1 (16.7)
  Dizziness, number of subjects (%): 0
  Epistaxis, number of subjects (%): 0
  Erythema of eyelid, number of subjects (%): 0
  Erythema, number of subjects (%): 0
  Headache, number of subjects (%): 1 (16.7)
  Hyperbilirubinemia, number of subjects (%): 0
  Hyperhidrosis, number of subjects (%): 0
  Hypoesthesia, number of subjects (%): 0
  Insomnia, number of subjects (%): 1 (16.7)
  Muscle hemorrhage, number of subjects (%): 1 (16.7)
  Musculoskeletal stiffness, number of subjects (%): 0
  Nausea, number of subjects (%): 0
  Neck pain, number of subjects (%): 1 (16.7)
  Oropharyngeal pain, number of subjects (%): 0
  Subjects with any TEAEs, number of subjects (%): 3 (50.0)
  Vomiting, number of subjects (%): 0
[1]; 200 mg QD 7 days, young
  Abdominal discomfort, number of subjects (%): 1 (16.7)
  Abdominal pain, number of subjects (%): 0
  Anxiety, number of subjects (%): 0
  Back pain, number of subjects (%): 1 (16.7)
  Diarrhea, number of subjects (%): 0
  Dizziness, number of subjects (%): 2 (33.3)
  Epistaxis, number of subjects (%): 0
  Erythema of eyelid, number of subjects (%): 0
  Erythema, number of subjects (%): 0
  Headache, number of subjects (%): 5 (83.3)
  Hyperbilirubinemia, number of subjects (%): 1 (16.7)
  Hyperhidrosis, number of subjects (%): 0
  Hypoesthesia, number of subjects (%): 2 (33.3)
  Insomnia, number of subjects (%): 0
  Muscle hemorrhage, number of subjects (%): 0
  Musculoskeletal stiffness, number of subjects (%): 1 (16.7)
  Nausea, number of subjects (%): 4 (66.7)
  Neck pain, number of subjects (%): 0
  Oropharyngeal pain, number of subjects (%): 1 (16.7)
  Subjects with any TEAEs, number of subjects (%): 5 (83.3)
  Vomiting, number of subjects (%): 4 (66.7)
[1]; 400 mg QD 7 days, young
  Abdominal discomfort, number of subjects (%): 0
  Abdominal pain, number of subjects (%): 0
  Anxiety, number of subjects (%): 0
  Back pain, number of subjects (%): 1 (16.7)
  Diarrhea, number of subjects (%): 0
  Dizziness, number of subjects (%): 0
  Epistaxis, number of subjects (%): 1 (16.7)
  Erythema of eyelid, number of subjects (%): 1 (16.7)
  Erythema, number of subjects (%): 0
  Headache, number of subjects (%): 4 (66.7)
  Hyperbilirubinemia, number of subjects (%): 0
  Hyperhidrosis, number of subjects (%): 1 (16.7)
  Hypoesthesia, number of subjects (%): 0
  Insomnia, number of subjects (%): 0
  Muscle hemorrhage, number of subjects (%): 0
  Musculoskeletal stiffness, number of subjects (%): 1 (16.7)
  Nausea, number of subjects (%): 0
  Neck pain, number of subjects (%): 0
  Oropharyngeal pain, number of subjects (%): 0
  Subjects with any TEAEs, number of subjects (%): 5 (83.3)
  Vomiting, number of subjects (%): 0
[1]; MAD, headache
  subjects withdrawn due to AEs: 2
[1]; MAD, headache, considered unlikely related to KM-819
  serious adverse events (SAEs) reported: 1
[2]; 4-week rat toxicology study
  no observed adverse effect level (NOAEL): 500 mg/kg/day
[2]; 4 weeks, up to 500 mg/kg/day
  adverse effects after repeated administration: did not show adverse effects

From paper PMC6445238 (Drug Design, Development and Therapy, 2019)
